The subject of assay [1] is MOLT-4. The assay is described as follows: Cytotoxicity against human MOLT-4 assessed as growth inhibition at 10 uM by NCI protocol relative to control. Conditions: read-out: GI. Format: functional. The essentials:
(§1)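 Run by NCI as a single-dose screen at 10 μM across the sixty-cell-line panel, which covers nine human tumour tissue types. The read-out is percent growth inhibition of treated cells relative to untreated cells.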

Assay [2] has as its system RPMI-8226. The assay is described as follows: Cytotoxicity against human RPMI-8226 assessed as growth inhibition at 10 uM by NCI protocol relative to control. The class given is functional. Conditions: read-out: GI. The essentials:
as §1

The subject of assay [3] is SR. In words: Cytotoxicity against human SR assessed as growth inhibition at 10 uM by NCI protocol relative to control. The class given is functional. The following applies: read-out: GI. The essentials: (§2)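 Run by the NCI under its standard protocol: one dose of 10 μM against a sixty-line panel from nine human tumour tissues. Result given as percent growth inhibition of treated cells relative to untreated cells.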

The test system of assay [4] is HOP-62. In words: Cytotoxicity against human HOP-62 assessed as growth inhibition at 10 uM by NCI protocol relative to control. Format: functional. Conditions: read-out: GI. Put shortly: as §1
Assay [5] concerns HOP-92. In words: Cytotoxicity against human HOP-92 assessed as growth inhibition at 10 uM by NCI protocol relative to control. The class given is functional. The following applies: for inhibition of growth at 10 µM: read-out: GI. The essentials: as §1
Assay [6] deals with NCI-H322M. In words: Cytotoxicity against human NCI-H322M assessed as growth inhibition at 10 uM by NCI protocol relative to control. Format: functional. Conditions: read-out: GI. Put shortly: as §1
Assay [7] relates to HCT-116. In words: Cytotoxicity against human HCT-116 assessed as growth inhibition at 10 uM by NCI protocol relative to control. The following applies: read-out: GI. The class given is functional. Put shortly:
as §1

Assay [8] concerns HT-29. In words: Cytotoxicity against human HT29 assessed as growth inhibition at 10 uM by NCI protocol relative to control. The class given is functional. The following applies: read-out: GI. The essentials:
as §1

In assay [9] the test system is LOX IMVI. The assay is described as follows: Cytotoxicity against human LOX IMVI assessed as growth inhibition at 10 uM by NCI protocol relative to control. Format: functional. The following applies: read-out: GI. Put shortly:
as §1

The test system of assay [10] is SK-MEL-5. The assay is described as follows: Cytotoxicity against human SK-MEL-5 assessed as growth inhibition at 10 uM by NCI protocol relative to control. The following applies: read-out: GI. The class given is functional. Put shortly: as §1
The test system of assay [11] is UACC-62. The assay is described as follows: Cytotoxicity against human UACC-62 assessed as growth inhibition at 10 uM by NCI protocol relative to control. Format: functional. Conditions: read-out: GI. The essentials:
as §2

The test system of assay [12] is PC-3. The assay is described as follows: Cytotoxicity against human PC3 assessed as growth inhibition at 10 uM by NCI protocol relative to control. Format: functional. Conditions: read-out: GI. Put shortly: as §1
Assay [13] deals with MCF7. In words: Cytotoxicity against human MCF7 assessed as growth inhibition at 10 uM by NCI protocol relative to control. The class given is functional. Conditions: read-out: GI. The essentials: as §1
The subject of assay [14] is MDA-MB-231. The assay is described as follows: Cytotoxicity against human MDA-MB-231 assessed as growth inhibition at 10 uM by NCI protocol relative to control. The class given is functional. The following applies: read-out: GI. Put shortly: as §1
In assay [15] the test system is Hs-578T. The assay is described as follows: Cytotoxicity against human HS 578T assessed as growth inhibition at 10 uM by NCI protocol relative to control. The class given is functional. Conditions: read-out: GI. The essentials:
as §1

Assay [16] has as its system T47D. In words: Cytotoxicity against human T-47D assessed as growth inhibition at 10 uM by NCI protocol relative to control. Format: functional. The following applies: read-out: GI. Put shortly: as §2
The test system of assay [17] is MCF10. In words: Cytotoxicity against human MCF10 cells assessed as reduction in cell viability after 3 hrs by MTT assay. The following applies: MCF10, 3 h. Background: Tetrazolium assays rely on reduction of a dye to a coloured formazan, in cell work by metabolically active cells.
The test system of assay [18] is T47D. In words: Induction of cell cycle arrest in human T47D cells assessed as increase in accumulation at G0/G1 phase after 24 hrs by propidium iodide/Annexin V staining based FACScan flow cytometry(reference value: 52.59%). Format: functional. (In general: In flow cytometry, cells or beads pass a laser one at a time.)
Assay [19] concerns T47D. The assay is described as follows: Induction of cell cycle arrest in human T47D cells assessed as increase in accumulation at S phase after 24 hrs by propidium iodide/Annexin V staining based FACScan flow cytometry(reference value: 34.62%). Format: functional.
The test system of assay [20] is T47D. In words: Induction of cell cycle arrest in human T47D cells assessed as increase in accumulation at G2/M phase after 24 hrs by propidium iodide/Annexin V staining based FACScan flow cytometry(reference value: 12.79%). The class given is functional.
Assay [21] relates to T47D. The assay is described as follows: Induction of cell cycle arrest in human T47D cells assessed as increase in accumulation at pre G1 phase after 24 hrs by propidium iodide/Annexin V staining based FACScan flow cytometry(reference value: 2.61%). Format: functional.
Assay [22] has as its system T47D. In words: Induction of apoptosis in human T47D cells assessed as total apoptotic cells after 24 hrs by Annexin V-FITC/propidium iodide staining based flow cytometric analysis (reference value: 2.61 %). The class given is functional.
Assay [23] relates to T47D. The assay is described as follows: Induction of apoptosis in human T47D cells assessed as early apoptotic cells after 24 hrs by Annexin V-FITC/propidium iodide staining based flow cytometric analysis (reference value: 0.66 %). The class given is functional.
Assay [24] deals with T47D. In words: Induction of apoptosis in human T47D cells assessed as late apoptotic cells after 24 hrs by Annexin V-FITC/propidium iodide staining based flow cytometric analysis (reference value: 0.21 %). Format: functional.
The test system of assay [25] is T47D. The assay is described as follows: Induction of apoptosis in human T47D cells assessed as necrotic cells after 24 hrs by Annexin V-FITC/propidium iodide staining based flow cytometric analysis (reference value: 1.74%). The class given is functional.

The source made the active and inactive calls. The rule behind the calls is not given here.

Consider `O=C(CN1CCN(c2cc(=O)n(-c3ccccc3)c3ccccc23)CC1)Nc1nc(-c2ccccc2)cs1`, for which the inhibition of growth at 10 µM was 82.2% in assay [1]; 53.8% in assay [2]; 48.7% in [3]; 33.5% in assay [4]; 10.6% in assay [6]; 46.6% in assay [7]. The inhibition of growth at 10 µM amounted to 27% in [8]; 50.5% in assay [9]; 94.7% in assay [10]; 36.1% in [11]; 67.5% in [12]; 72.4% in [13]. The inhibition of growth at 10 µM was determined as 37.5% in assay [14], 17.1% in assay [15] and 83.4% in assay [16]. In addition, the “growth inhibition (GI)” value in assay [5] is “inactive”.
As for `O=C(CN1CCN(c2cc(=O)[nH]c3ccc(F)cc23)CC1)Nc1nc(-c2ccc(Cl)cc2)cs1`, the inhibition of growth at 10 µM in assay [1] was 52.8%; in assay [2], 38.3%; in assay [3], 29.1%; in assay [5], 29.7%; in [6], 21.3%; in assay [7] it was 48%. Besides, the inhibition of growth at 10 µM in assay [8] amounted to 25.6%; in [9], 21.8%; in [10], 34.6%; in assay [11] it was 32%; in [12], 45.1%; in assay [13], 39.7%. The values for the inhibition of growth at 10 µM in [14], in [15] and in assay [16] were 16.6%, 33.5% and 73.2%, respectively.
The term IC50 denotes the concentration at which inhibition is half-maximal. With `O=C(CN1CCN(c2cc(=O)n(-c3ccccc3)c3ccccc23)CC1)Nc1nc(-c2ccc(Cl)cc2)cs1`, the inhibition of growth at 10 µM came to 71% in assay [1]; 63.3% in [2]; 43.2% in [3]; 34.2% in [4]; 10.9% in assay [6]; 64.2% in [7]. For the same compound, the inhibition of growth at 10 µM in [8] amounted to 36.2%; in assay [9] it was 41.6%; in [10], 94.9%; in assay [11], 38.5%; in assay [12], 65%; in assay [13] it was 79.9%. Also, the values for the inhibition of growth at 10 µM in assay [14] and in assay [16] were 25.3% and 75.7%, respectively. In addition, the “growth inhibition (GI)” value in [5] is “inactive”. In assay [17], the half-inhibitory concentration (IC50) was determined as 64.6 µM. The Activity is given as 45.69% in assay [18]; 49.36% in assay [19]; 4.95% in assay [20]; 25.12% in [21]; 25.12% in [22]; 4.06% in [23]. The Activity in [24] was 11.21%; in [25] it was 9.85%.
Consider `Cc1ccc(-c2csc(NC(=O)CN3CCN(c4cc(=O)[nH]c5ccc(F)cc45)CC3)n2)cc1`, for which the inhibition of growth at 10 µM was found to be 53.2% in [1]; 51.1% in [2]; 47.5% in assay [3]; 39.7% in assay [5]; 18.9% in assay [6]; 45.2% in assay [7]. Further, the inhibition of growth at 10 µM in [8] is 21.5%; in assay [9] it was 23.9%; in assay [10], 44%; in [11], 33.9%; in assay [12], 55.9%; in assay [13], 33.5%. In addition, the inhibition of growth at 10 µM in assay [14] is 19%; in [15] it was 41.4%; in [16] it was 74.3%.

The record behind these values is ChEMBL document CHEMBL4819122, “Novel 4-(piperazin-1-yl)quinolin-2(1H)-one bearing thiazoles with antiproliferative activity through VEGFR-2-TK inhibition” (Bioorg Med Chem, 2021).
